Test results taken from ChEMBL document CHEMBL1121831 (1981).
pIC50: −log10 of the molar value.

Experiments:
CCRF-CEM [1] = assay: Compound is tested for the inhibition of growth of human lymphoblastic leukemia cells (CEM); assay type: functional; settings: read-out: ID50 (the source's name)
In short: (§1)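 CEM human lymphoblastic and L1210 murine leukemia cells were grown in culture with drug for 48 h, at concentrations up to 10 μM. The read-out was growth inhibition, given as ID50 or, where ID50 was not reached, as percent inhibition at 10 μM. Values are averages of triplicate experiments.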

[2] = target: Dihydrofolate reductase (Lactobacillus casei) (UniProt P00381); assay: Compound is evaluated for binding to Lactobacillus casei dihydrofolate reductase using kinetic assay; settings: Lacticaseibacillus casei
Sequence of Dihydrofolate reductase (Lactobacillus casei) (P00381 whole entry): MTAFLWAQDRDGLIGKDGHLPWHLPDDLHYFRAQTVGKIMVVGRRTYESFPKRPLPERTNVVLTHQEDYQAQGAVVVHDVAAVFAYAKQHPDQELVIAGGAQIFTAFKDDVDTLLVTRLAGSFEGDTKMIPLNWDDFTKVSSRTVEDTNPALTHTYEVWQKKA

L1210 [3] = assay: Compound is evaluated for activity against L1210 leukemia in mice, at dose 15 mg/kg in experiment 1; assay type: functional, Mus musculus
In short: (§2)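 B6D2F1 mice were inoculated ip with 10^5 L1210 cells on day 0. Test agents were given ip on days 1, 4 and 7 in 10% Tween 80 or a 1:1:8 emulphor-ethanol-water suspension; MTX was given ip as the disodium salt in water. Groups were mostly five mice. Read-out was median survival of treated vs control mice (days) and % increase in life span.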

L1210 [4] = assay: Compound is evaluated for activity against L1210 leukemia in mice, at dose 20 mg/kg in experiment 2; assay type: functional, Mus musculus; in short: as §2
L1210 [5] = assay: Compound is evaluated for activity against L1210 leukemia in mice, at dose 40 mg/kg in experiment 2; assay type: functional, Mus musculus; in short: as §2
L1210 [6] = assay: Compound was evaluated for activity against L1210 leukemia in mice, at dose 7.5 mg/kg in experiment 1; assay type: functional, Mus musculus; in short: as §2
L1210 [7] = assay: Compound is tested for the inhibition of growth of murine leukemia cells (L1210); assay type: functional; settings: Mus musculus, read-out: ID50 (the source's name); in short: as §1
L1210 [8] = assay: Compound is evaluated for percent increase in life span against L1210 leukemia in mice, at dose 20 mg/kg in experiment 2; assay type: functional; settings: Mus musculus
In short: (§3)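 B6D2F1 mice were inoculated ip with 10⁵ L1210 cells on day 0. Drug was given ip on days 1, 4 and 7 (q3d) as a suspension in 10% Tween 80 or 1:1:8 emulphor–ethanol–water, or as the disodium salt in water. The read-out was median survival of treated versus control mice (T/C, days), expressed as % increase in life span.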

L1210 [9] = assay: Compound is evaluated for percent increase in life span against L1210 leukemia in mice, at dose 40 mg/kg in experiment 2; assay type: functional; settings: Mus musculus; in short: as §3
L1210 [10] = assay: Compound is evaluated for percent increase in life span against L1210 leukemia in mice, at dose 7.5 mg/kg in experiment 1; assay type: functional; settings: Mus musculus; in short: as §3
L1210 [11] = assay: Compound is evaluated for percent increase in life span against L1210 leukemia in mice, at dose 15 mg/kg in experiment 1; assay type: functional; settings: Mus musculus; in short: as §3
Mus musculus [12] = assay: Compound is evaluated for activity against L1210 leukemia in mice, at dose 40 mg/kg expressed as T/C in experiment 2=12/9; assay type: functional; in short: as §2
Mus musculus [13] = assay: Compound was evaluated for activity against L1210 leukemia in mice, at dose 7.5 mg/kg expressed as T/C in experiment 1=14/10; assay type: functional; in short: as §2
Mus musculus [14] = assay: Compound is evaluated for activity against L1210 leukemia in mice, at dose 15 mg/kg expressed as T/C in experiment 1=14/10; assay type: functional; in short: as §2
Mus musculus [15] = assay: Compound is evaluated for activity against L1210 leukemia in mice, at dose 20 mg/kg expressed as T/C in experiment 2=16/9; assay type: functional; in short: as §2
RBL-1 = assay: Compound was tested for the inhibition of growth of rat basophilic leukemia (RBL) cells; assay type: functional; settings: read-out: ID50 (the source's name)
[16] = target: T1, Dihydrofolate reductase (Mus musculus) (UniProt P00375); assay: Compound is evaluated for binding to L1210 mouse leukemia cells dihydrofolate reductase using ligand-binding assay
T1 sequence (whole entry): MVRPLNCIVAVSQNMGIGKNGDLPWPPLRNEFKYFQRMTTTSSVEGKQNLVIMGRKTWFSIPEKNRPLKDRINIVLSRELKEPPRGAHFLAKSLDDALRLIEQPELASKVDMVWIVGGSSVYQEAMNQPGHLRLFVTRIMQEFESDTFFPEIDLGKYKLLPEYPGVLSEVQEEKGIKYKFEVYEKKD

CCRF-CEM [17] = assay: Compound was tested for the inhibition of growth of human lymphoblastic leukemia cells (CEM); assay type: functional; settings: read-out: ID50 (the source's name); in short: as §1
[18] = target: Dihydrofolate reductase (Lactobacillus casei) (UniProt P00381); assay: Affinity for partially purified bacterial (Lactobacillus casei) dihydrofolate reductase; settings: Lacticaseibacillus casei
[19] = target: T1, Dihydrofolate reductase (Mus musculus); assay: Affinity for mammalian (L1210 mouse leukemia) dihydrofolate reductase
In short: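 Partially purified DHFR from L1210 cells, diluted 8-fold in 0.1 M KH2PO4 (pH 6.2) with 0.1% BSA and 1 mM NADPH, then held on ice 5 min. Competition with [3H]MTX over serial 5-fold dilutions starting from a 6 μM solution, 5 min at 0 °C. Unbound ligand removed with Norite charcoal and the supernatant counted; ID50 (50% drop in bound label) read from a logit-log plot.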

L1210 [20] = assay: Compound was tested for the inhibition of growth of murine leukemia cells (L1210); assay type: functional; settings: Mus musculus, read-out: ID50 (the source's name); in short: as §1
CCRF-CEM (Homo sapiens) = assay: Percent inhibition of human lymphoblastic leukemia cell growth (48h) at 10 uM
[21] = target: Dihydrofolate reductase (Lactobacillus casei) (UniProt P00381); assay: Compound is evaluated for binding to dihydrofolate reductase of Lactobacillus casei using kinetic assay; settings: Lacticaseibacillus casei
L1210 [22] = assay: Compound is evaluated for activity against L1210 leukemia in mice, at dose 120 mg/kg; assay type: functional, Mus musculus; in short: as §2
L1210 [23] = assay: Compound is evaluated for activity against L1210 leukemia in mice, at dose 40 mg/kg; assay type: functional, Mus musculus; in short: as §2
L1210 [24] = assay: Compound is evaluated for activity against L1210 leukemia in mice, at dose 80 mg/kg; assay type: functional, Mus musculus; in short: as §2
L1210 [25] = assay: Compound is evaluated for percent increase in life span against L1210 leukemia in mice, at dose 80 mg/kg; assay type: functional; settings: Mus musculus; in short: as §3
L1210 [26] = assay: Compound is evaluated for percent increase in life span against L1210 leukemia in mice, at dose 40 mg/kg; assay type: functional; settings: Mus musculus; in short: as §3
L1210 [27] = assay: Compound is evaluated for percent increase in life span against L1210 leukemia in mice, at dose 120 mg/kg; assay type: functional; settings: Mus musculus; in short: as §3
Mus musculus [28] = assay: Compound is evaluated for activity against L1210 leukemia in mice, at dose 40 mg/kg expressed as T/C= 13/9; assay type: functional; in short: as §2
Mus musculus [29] = assay: Compound is evaluated for activity against L1210 leukemia in mice, at dose 80 mg/kg expressed as T/C=19/9; assay type: functional; in short: as §2
Mus musculus [30] = assay: Compound is evaluated for activity against L1210 leukemia in mice, at dose 120 mg/kg expressed as T/C=23/9; assay type: functional; in short: as §2
L1210 [31] = assay: Compound is evaluated for activity against L1210 leukemia in mice, at dose 160 mg/kg; assay type: functional, Mus musculus; in short: as §2
L1210 [32] = assay: Compound is evaluated for percent increase in life span against L1210 leukemia in mice, at dose 160 mg/kg; assay type: functional; settings: Mus musculus; in short: as §3
Mus musculus [33] = assay: Compound is evaluated for activity against L1210 leukemia in mice, at dose 80 mg/kg expressed as T/C=11/9; assay type: functional; in short: as §2
Mus musculus [34] = assay: Compound is evaluated for activity against L1210 leukemia in mice, at dose 160 mg/kg expressed as T/C=15/9; assay type: functional; in short: as §2

pIC50 (CCRF-CEM [17])	pIC50 (L1210 [20])	SMILES	pIC50 (CCRF-CEM [1])	ID50 [2] [nM]	pIC50 (L1210 [7])	pIC50 (RBL-1)	ID50 [16] [nM]	inhibition at 10 µM (CCRF-CEM (Homo sapiens)) [%]	MTX equivalent (L1210 [24]) [mg/kg]	ILS at 80 mg/kg (L1210 [25]) [%]	also measured
–	–	CN(Cc1cnc2nc(N)nc(N)c2n1)c1ccc(C(=O)NC(CCC(=O)NN)C(=O)NN)cc1 (configuration not stated)	5.12	360	6.02	6.02	20	–	–	–	MTX equivalent (L1210 [3]): 14.2 mg/kg; MTX equivalent (L1210 [4]): 18.8 mg/kg; MTX equivalent (L1210 [5]): 37.6 mg/kg; MTX equivalent (L1210 [6]): 7.1 mg/kg; ILS at 20 mg/kg (L1210 [8]): 77%; ILS at 40 mg/kg (L1210 [9]): 33%; ILS at 7.5 mg/kg (L1210 [10]): 40%; ILS at 15 mg/kg (L1210 [11]): 40%; Median T/C (Mus musculus [12]): 12 days; Median T/C (Mus musculus [13]): 14 days; Median T/C (Mus musculus [14]): 14 days; Median T/C (Mus musculus [15]): 16 days
< 5.00	< 5.00	CC(NC(=O)CCC(NC(=O)c1ccc(N(C)Cc2cnc3nc(N)nc(N)c3n2)cc1)C(=O)NC(C)c1ccccc1)c1ccccc1 (configuration not stated)	–	–	–	–	–	25	–	–	ID50 [18]: 310 nM; ID50 [19]: 11 nM
< 5.00	5.47	CN(Cc1cnc2nc(N)nc(N)c2n1)c1ccc(C(=O)NC(CCC(=O)NC23CC4CC(CC(C4)C2)C3)C(=O)NC23CC4CC(CC(C4)C2)C3)cc1 (configuration not stated)	–	6300	–	5.80	3100	38	–	–	–
–	–	CN(Cc1cnc2nc(N)nc(N)c2n1)c1ccc(C(=O)NC(CCC(=O)Nc2ccccc2)C(=O)Nc2ccccc2)cc1 (configuration not stated)	5.48	–	6.39	–	74	–	60	111	ID50 [21]: 1100 nM; MTX equivalent (L1210 [22]): 90 mg/kg; MTX equivalent (L1210 [23]): 30 mg/kg; ILS at 40 mg/kg (L1210 [26]): 44%; ILS at 120 mg/kg (L1210 [27]): 155%; Median T/C (Mus musculus [28]): 13 days; Median T/C (Mus musculus [29]): 19 days; Median T/C (Mus musculus [30]): 23 days
–	–	COc1ccc(CNC(=O)CCC(NC(=O)c2ccc(N(C)Cc3cnc4nc(N)nc(N)c4n3)cc2)C(=O)NCc2ccc(OC)cc2)cc1 (configuration not stated)	< 5.00	400	5.09	–	130	44	64	22	MTX equivalent (L1210 [31]): 128 mg/kg; ILS at 160 mg/kg (L1210 [32]): 66%; Median T/C (Mus musculus [33]): 11 days; Median T/C (Mus musculus [34]): 15 days
